ChEMBL document CHEMBL1142707, “Bisaryloxime ethers as potent inhibitors of transthyretin amyloid fibril formation” (J Med Chem, 2005)

Experiments:
[1] = target: Transthyretin (Homo sapiens) (UniProt P02766); test: Percentage of WT-TTR (3.6 uM) amyloid fibril formation at pH 4.4 upon incubation with the compound (7.2 uM); compound is unstable
Summary of the method: (§1)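 WT-TTR (7.2 µM, 0.4 mg/mL) in 10 mM phosphate pH 7.2, 100 mM KCl, 1 mM EDTA was preincubated 30 min at 37 °C with inhibitor added from a 1.44 mM DMSO stock. An equal volume of 200 mM acetate pH 4.2 brought the sample to pH 4.4 (3.6 µM TTR, 7.2 µM compound final). Left 72 h at 37 °C, vortexed, turbidity read at 350 and 400 or 500 nm. Run in duplicate or triplicate.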

[2] = target: Transthyretin (Homo sapiens) (UniProt P02766); test: Percentage of WT-TTR (3.6 uM) amyloid fibril formation at pH 4.4 upon incubation with the compound (7.2 uM); summary of the method: as §1
[3] = target: Transthyretin (Homo sapiens) (UniProt P02766); test: Binding stoichiometry to TTR in human blood plasma determined by antibody capture/HPLC method; assay type: cell-free
Summary of the method: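 Human blood plasma spiked to 10.8 µM test compound from a 2.16 mM DMSO stock and incubated 24 h at 37 °C. Plasma was precleared with plain Sepharose for 1 h at 4 °C, then split into three aliquots for anti-TTR antibody-resin capture (20 min, 4 °C) in 10 mM Tris pH 8.0, 140 mM NaCl. Resin washed, eluted with 100 mM triethylamine pH 11.5, eluate analysed by HPLC for compound:TTR stoichiometry.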

[4] = target: Transthyretin (Homo sapiens) (UniProt P02766); test: Percentage compound remaining at the conclusion of the acid-mediated fibril formation assay (72 h), assay conditions compound (7.2 uM), WT-TTR (3.6 uM, pH 7.2, 37C)
Summary of the method: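 Compound at 7.2 µM was incubated in the dark with 3.6 µM WT-TTR at 37 °C for 72 h, with the buffer held at pH 7.2. Analytical RP-HPLC peak area of the compound at the end was compared with the area at the start.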

[5] = target: Transthyretin (Homo sapiens) (UniProt P02766); test: Percentage compound remaining at the conclusion of the acid-mediated fibril formation assay (72 h), assay conditions compound (7.2 uM), WT-TTR (3.6 uM, pH 4.4, 37C)
Summary of the method: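 Compound at 7.2 µM was incubated in the dark with or without 3.6 µM WT-TTR under acid fibril conditions (pH 4.4, 37 °C, 72 h). Analytical RP-HPLC peak area of the compound at the end was compared with the area at the start. Measurement error stated as 4%.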

Row | Compound | Formation [1] | Formation [2] | Binding stoichiometry [3] | Activity [4] | Activity [5]
1 | O=C(O)c1ccccc1/C=N/Oc1ccccc1C(=O)O | Unstable |  |  |  | 
2 | O=C(O)c1ccc(/C=N/Oc2ccccc2C(F)(F)F)cc1 |  | 3% | 1.38 | 76% | 83%
